{"data": "Experimental data pooled from the literature", "cell line": "MCF-10A", "effect on": "cell growth or viability", "note": "Lines come from different studies, so protocols differ."}
{"Compound": "COc1cccc2c1C(=O)c1c(O)c3c(c(O)c1C2=O)C[C@@](O)(C(=O)CO)C[C@@H]3O[C@H]1C[C@H](N)[C@H](O)[C@H](C)O1", "setting": "48 h", "IC50 [µM]": 2.17}
{"Compound": "C[C@H]1O[C@@H](n2cc(F)c(=O)[nH]c2=O)[C@H](O)[C@@H]1O", "assay": "CCK-8", "setting": "48 h", "IC50 [µM]": 8.51}
{"Compound": "COc1cccc2c1C(=O)c1c(O)c3c(c(O)c1C2=O)C[C@@](O)(C(=O)CO)C[C@@H]3O[C@H]1C[C@H](N)[C@H](O)[C@H](C)O1", "assay": "resazurin", "setting": "72 h", "IC50 [µM]": 0.037}
{"Compound": "CC(C)C(=O)Nc1ccc([N+](=O)[O-])c(C(F)(F)F)c1", "assay": "CCK-8", "setting": "48 h", "IC50 [µM]": 21.4}
{"Compound": "O=C(/C=C/c1ccccc1)c1ccccc1", "assay": "resazurin", "setting": "72 h", "IC50 [µM]": 3.15}
{"Compound": "O=C(NC(=S)NCCNC(=S)NC(=O)c1ccc2ccccc2c1)c1ccc2ccccc2c1", "setting": "48 h", "IC50 [µM]": 86.1}
{"Compound": "Cc1cc2ncc(-c3ccccc3)nc2cc1C", "setting": "48 h", "IC50 [µM]": "> 50"}
{"Compound": "c1ccc2cc(-c3nnc(NC4CCCCC4)[nH]3)ccc2c1", "setting": "48 h", "IC50 [µM]": 86.6}
{"Compound": "COc1ccc(-c2cnc3c(n2)CCCC3)cc1C#N", "setting": "48 h", "IC50 [µM]": "> 50"}
{"Compound": "CCN(CC)CCNC(=O)c1c(C)[nH]c(/C=C2\\C(=O)Nc3ccc(F)cc32)c1C", "setting": "72 h", "IC50 [µM]": 4.07}
{"Compound": "CCCOc1cccc(-c2cnc3c(n2)CCCC3)c1", "setting": "48 h", "IC50 [µM]": "> 50"}
{"Compound": "C[C@](C#N)(COc1cc(C#N)ccc1C(F)(F)F)NC(=O)c1ccc(SC(F)(F)F)cc1", "setting": "48 h", "IC50 [µM]": "~32.8"}
{"Compound": "CC(C)[C@H](NC(=O)c1cc(Cl)ccc1OCCNC(=O)OC(C)(C)C)C(=O)Nc1ccc([N+](=O)[O-])cc1Cl", "assay": "MTT", "setting": "72 h", "IC50 [µM]": "> 60"}
{"Compound": "CCCc1ccc(-c2cnc3c(n2)CCCC3)cc1", "setting": "48 h", "IC50 [µM]": "> 50"}
